According to ChEMBL document CHEMBL4359898, “Pyrazolo-benzothiazole hybrids: Synthesis, anticancer properties and evaluation of antiangiogenic activity using in vitro VEGFR-2 kinase and in vivo transgenic zebrafish model” (Eur J Med Chem, 2019):
Active and inactive are the calls of the source. The rule behind the calls is not given here.

Legend:
[1] = test system: PC-3; test: Cytotoxicity against human PC3 cells assessed as reduction in cell viability incubated for 72 hrs by MTT assay; details: PC-3, 72 h
[2] = test system: HEK-293T; test: Cytotoxicity against HEK293T cells assessed as reduction in cell viability incubated for 72 hrs by MTT assay; details: Homo sapiens
[3] = test system: U-87 MG; test: Cytotoxicity against human U87MG cells assessed as reduction in cell viability incubated for 72 hrs by MTT assay
[4] = test system: HT-29; test: Cytotoxicity against human HT-29 cells assessed as reduction in cell viability incubated for 72 hrs by MTT assay; details: HT-29, 72 h
[5] = test system: A549; test: Cytotoxicity against human A549 cells assessed as reduction in cell viability incubated for 72 hrs by MTT assay; details: A549, 72 h
[6] = test system: PC-3; test: Induction of apoptosis in human PC3 cells assessed as late apoptotic cells at 3 uM incubated for 48 hrs by annexin V FITC and propidium iodide staining based flow cytometry (reference value: 1.2 %); assay type: functional
In short: (§1)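 PC-3 cells at 1 × 10^6 per well were treated 48 h at […]. Cells were trypsinised, washed in PBS and resuspended in annexin binding buffer. Annexin V-FITC and PI were added for 15 min at room temperature. 10000 cells were analysed by flow cytometry and sorted into quadrants as live, early apoptotic, late apoptotic or necrotic.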

[7] = test system: PC-3; test: Induction of apoptosis in human PC3 cells incubated for 48 hrs by annexin V FITC and propidium iodide staining based flow cytometry; assay type: functional, cell-based; in short: as §1
[8] = test system: PC-3; test: Induction of apoptosis in human PC3 cells assessed as nuclei condensation incubated for 48 hrs by […] staining based fluorescence microscopy; assay type: functional, cell-based
In short: (§2)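 PC-3 cells on coverslips (1 × 10^6 per well) were incubated 48 h with […]. Cells were PBS-washed, 4% paraformaldehyde was added, and they were stained 20 min with […]. After three PBS washes, nuclei were examined by fluorescence microscopy for chromatin condensation and fragmentation.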

[9] = test system: PC-3; test: Induction of apoptosis in human PC3 cells assessed as early apoptotic cells at 5 uM incubated for 48 hrs by annexin V FITC and propidium iodide staining based flow cytometry (reference value: 2.8 %); assay type: functional; in short: as §1
[10] = test system: U-87 MG; details: Homo sapiens; U-87MG ATCC
[11] = test system: PC-3; test: Cell cycle arrest in human PC3 cells assessed as accumulation in G0/G1 phase at 3 uM incubated for 48 hrs by propidium iodide based flow cytometry (reference value: 51.3 %); assay type: functional
[12] = test system: PC-3; test: Induction of apoptosis in human PC3 cells assessed as early apoptotic cells at 3 uM incubated for 48 hrs by annexin V FITC and propidium iodide staining based flow cytometry (reference value: 2.8 %); assay type: functional; in short: as §1
[13] = test system: PC-3; test: Induction of apoptosis in human PC3 cells assessed as necrotic cells at 5 uM incubated for 48 hrs by annexin V FITC and propidium iodide staining based flow cytometry (reference value: 1 %); assay type: functional; in short: as §1
[14] = test system: PC-3; test: Induction of apoptosis in human PC3 cells assessed as necrotic cells at 3 uM incubated for 48 hrs by annexin V FITC and propidium iodide staining based flow cytometry (reference value: 1 %); assay type: functional; in short: as §1
[15] = test system: Danio rerio; test: Antiangiogenic activity in transgenic fli1a:EGFP-tagged zebrafish embryo assessed as reduction in intersegmental vessel sprouting administered from 24 hrs post fertilization and measured after 72 hrs by fluorescence microscopy; assay type: functional, organism-based
In short: (§3)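 Embryos staged after natural spawning and kept in E3 medium at 28.5 °C. At 1 dpf, 10 embryos per well were placed in E3 containing compound at […] and incubated 72 h at 28.5 °C. Untreated and 1% DMSO vehicle controls were included. Larvae were anaesthetised with 0.01% tricaine and mounted in 1% low-melt agarose. ISVs were imaged in the green channel, and % defective ISVs was counted manually.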

[16] = test system: PC-3; test: Induction of apoptosis in human PC3 cells assessed as late apoptotic cells at 1 uM incubated for 48 hrs by annexin V FITC and propidium iodide staining based flow cytometry (reference value: 1.2 %); assay type: functional; in short: as §1
[17] = test system: PC-3; test: Cell cycle arrest in human PC3 cells assessed as reduction in G2/M phase population at 1 uM incubated for 48 hrs by propidium iodide staining based flow cytometry; assay type: functional
[18] = test system: PC-3; test: Induction of apoptosis in human PC3 cells assessed as early apoptotic cells at 1 uM incubated for 48 hrs by annexin V FITC and propidium iodide staining based flow cytometry (reference value: 2.8 %); assay type: functional; in short: as §1
[19] = test system: PC-3; test: Induction of apoptosis in human PC3 cells assessed as necrotic cells at 1 uM incubated for 48 hrs by annexin V FITC and propidium iodide staining based flow cytometry (reference value: 1 %); assay type: functional; in short: as §1
[20] = test system: PC-3; test: Induction of apoptosis in human PC3 cells assessed as mitochondrial membrane potential loss incubated for 48 hrs by JC1 staining based fluorescence microscopy; assay type: functional, cell-based
In short: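 PC-3 cells were plated at 5 × 10^5 cells/mL and incubated 48 h with […]. The medium was then replaced with fresh medium containing JC-1 for 20 min. After three PBS washes, red and green fluorescence was imaged, and depolarisation was read as a rise in the green/red ratio.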

[21] = test system: PC-3; test: Induction of apoptosis in human PC3 cells assessed as nuclei fragmentation incubated for 48 hrs by […] staining based fluorescence microscopy; assay type: functional, cell-based; in short: as §2
[22] = test system: Danio rerio; test: Antiangiogenic activity in transgenic fli1a:EGFP-tagged zebrafish embryo assessed as reduction in intersegmental vessel sprouting at 0.1 uM administered from 24 hrs post fertilization and measured after 72 hrs by fluorescence microscopy relative to control; assay type: functional; set-up: scale not given: the % may be the effect or the level left; in short: as §3
[23] = test system: PC-3; test: Induction of apoptosis in human PC3 cells at incubated for 48 hrs by […] staining based fluorescence microscopy; assay type: functional, cell-based; in short: as §2
[24] = test system: PC-3; test: Induction of apoptosis in human PC3 cells assessed as viable cells at 1 uM incubated for 48 hrs by annexin V FITC and propidium iodide staining based flow cytometry (reference value: 95 %); assay type: functional; details: PC-3, 48 h, read-out: Activity; in short: as §1
[25] = test system: PC-3; test: Cell cycle arrest in human PC3 cells assessed as reduction in S phase population at 1 uM incubated for 48 hrs by propidium iodide staining based flow cytometry; assay type: functional
[26] = test system: PC-3; test: Induction of apoptosis in human PC3 cells assessed as viable cells at 3 uM incubated for 48 hrs by annexin V FITC and propidium iodide staining based flow cytometry (reference value: 95 %); assay type: functional; details: PC-3, 48 h, read-out: Activity; in short: as §1
[27] = test system: PC-3; details: Homo sapiens, 1 to 5 uM
[28] = test system: PC-3; test: Cell cycle arrest in human PC3 cells assessed as accumulation in G0/G1 phase incubated for 48 hrs by propidium iodide based flow cytometry; assay type: functional
[29] = test system: PC-3; test: Cell cycle arrest in human PC3 cells assessed as accumulation in G0/G1 phase at 5 uM incubated for 48 hrs by propidium iodide based flow cytometry (reference value: 51.3 %); assay type: functional
[30] = test system: PC-3; details: Homo sapiens, 3 uM
[31] = test system: PC-3; test: Inhibition of cell migration in human PC3 cells at 5 uM incubated for 48 hrs by phase contrast microscopy based scratch wound healing assay relative to control; assay type: functional; details: PC-3, 48 h
In short: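 Confluent PC-3 monolayers were scratched with a pipette tip to leave lanes about 1 mm wide, and debris was washed off with PBS. Cells were given complete medium alone or medium containing […]. Wounds were imaged by phase contrast at time zero and after 48 h.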

[32] = test system: PC-3; test: Cell cycle arrest in human PC3 cells assessed as accumulation in G0/G1 phase at 1 uM incubated for 48 hrs by propidium iodide based flow cytometry (reference value: 51.3 %); assay type: functional
[33] = test system: PC-3; test: Induction of apoptosis in human PC3 cells assessed as viable cells at 5 uM incubated for 48 hrs by annexin V FITC and propidium iodide staining based flow cytometry (reference value: 95 %); assay type: functional; details: PC-3, 48 h, read-out: Activity; in short: as §1
[34] = test system: Danio rerio; test: Antiangiogenic activity in transgenic fli1a:EGFP-tagged zebrafish embryo assessed as reduction in intersegmental vessel sprouting at 1 uM administered from 24 hrs post fertilization and measured after 72 hrs by fluorescence microscopy relative to control; assay type: functional; set-up: scale not given: the % may be the effect or the level left; in short: as §3
[35] = test system: PC-3; test: Induction of apoptosis in human PC3 cells assessed as late apoptotic cells at 5 uM incubated for 48 hrs by annexin V FITC and propidium iodide staining based flow cytometry (reference value: 1.2 %); assay type: functional; in short: as §1
[36] = test system: Danio rerio; test: Antiangiogenic activity in transgenic fli1a:EGFP-tagged zebrafish embryo assessed as reduction in intersegmental vessel sprouting at 0.5 uM administered from 24 hrs post fertilization and measured after 72 hrs by fluorescence microscopy relative to control; assay type: functional; set-up: scale not given: the % may be the effect or the level left; in short: as §3

SMILES: COc1ccc2nc(NC(=O)c3cn(-c4ccccc4)nc3-c3ccc(Cl)cc3)sc2c1
- IC50 [1]: 29.3 µM
- IC50 [2]: 29.6 µM
- IC50 [3]: 21.2 µM
- IC50 [4]: 18.6 µM
- IC50 [5]: 31.4 µM

SMILES: COc1ccc(-c2nn(-c3ccccc3)cc2C(=O)Nc2nc3ccccc3s2)cc1
- IC50 [1]: 6.67 µM
- IC50 [2]: 18.9 µM
- IC50 [3]: 11.5 µM
- IC50 [4]: 10.5 µM
- IC50 [5]: 13.7 µM

SMILES: COc1ccc(-c2nn(-c3ccccc3)cc2C(=O)Nc2nc3ccc(F)cc3s2)cc1
- IC50 [1]: 4.93 µM
- IC50 [2]: 15.4 µM
- IC50 [3]: 8.99 µM
- IC50 [4]: 5.56 µM
- IC50 [5]: 7.56 µM

SMILES: COc1ccc(-c2nn(-c3ccccc3)cc2C(=O)Nc2nc3ccc(C)cc3s2)cc1
- IC50 [1]: 15.9 µM
- IC50 [2]: > 50 µM
- IC50 [3]: > 50 µM
- IC50 [4]: 21.5 µM
- IC50 [5]: 27.7 µM

SMILES: Cc1ccc2nc(NC(=O)c3cn(-c4ccccc4)nc3-c3ccccc3)sc2c1
- IC50 [1]: 15.7 µM
- IC50 [2]: > 50 µM
- IC50 [3]: 23.2 µM
- IC50 [4]: > 50 µM
- IC50 [5]: 26.5 µM

SMILES: O=C(Nc1nc2ccc(Cl)cc2s1)c1cn(-c2ccccc2)nc1-c1ccc(F)cc1
- Activity [6]: 6.9%
- Activity [7]: Dose-dependent effect
- IC50 [1]: 3.17 µM
- Activity [8]: Dose-dependent effect
- Activity [9]: 16.7%
- inhibition [10]: Active
- Activity [11]: 74.8%
- Activity [12]: 13.8%
- Activity [13]: 2.8%
- Activity [14]: 2.1%
- Activity [15]: Dose-dependent effect
- Activity [16]: 3.7%
- Activity [17]: Active
- Activity [18]: 10.4%
- Activity [19]: 1.1%
- Activity [20]: Dose-dependent effect
- Activity [21]: Dose-dependent effect
- IC50 [2]: 45.7 µM
- IC50 [3]: 6.77 µM
- IC50 [4]: 3.32 µM
- Activity [22]: 16%
- Activity [23]: Dose-dependent effect
- viability at 1 µM [24]: 84.8%
- Activity [25]: Active
- viability at 3 µM [26]: 77.2%
- inhibition [27]: Active
- Activity [28]: Dose-dependent effect
- Activity [29]: 81.4%
- inhibition [30]: Active
- inhibition at 5 µM [31]: 100%
- Activity [32]: 65.5%
- IC50 [5]: 3.87 µM
- viability at 5 µM [33]: 70.9%
- Activity [34]: 54.5%
- Activity [35]: 9.6%
- Activity [36]: 47.3%

SMILES: O=C(Nc1nc2ccc(F)cc2s1)c1cn(-c2ccccc2)nc1-c1ccc(Cl)cc1
- IC50 [1]: 5.79 µM
- IC50 [2]: > 50 µM
- IC50 [3]: 7.77 µM
- IC50 [4]: 4.97 µM
- IC50 [5]: 8.86 µM

SMILES: O=C(Nc1nc2ccccc2s1)c1cn(-c2ccccc2)nc1-c1ccc(Cl)cc1
- IC50 [1]: 7.75 µM
- IC50 [2]: 39.6 µM
- IC50 [3]: 11.5 µM
- IC50 [4]: 13.7 µM
- IC50 [5]: 10.3 µM

SMILES: COc1ccc2nc(NC(=O)c3cn(-c4ccccc4)nc3-c3ccccc3)sc2c1
- IC50 [1]: 17.5 µM
- IC50 [2]: > 50 µM
- IC50 [3]: 40.6 µM
- IC50 [4]: > 50 µM
- IC50 [5]: > 50 µM

SMILES: Cc1ccc2nc(NC(=O)c3cn(-c4ccccc4)nc3-c3ccc(Cl)cc3)sc2c1
- IC50 [1]: 14.5 µM
- IC50 [2]: 35.6 µM
- IC50 [3]: 33.2 µM
- IC50 [4]: 23.7 µM
- IC50 [5]: 18.6 µM
